# Measured values pooled from the literature.
# Compare with care: the assays were run in different laboratories.
# Target: Serine/threonine-protein kinase Sgk3 (SGK3, Homo sapiens, UniProt Q96BR1)
# Residues used in one study (Q96BR1 1-496): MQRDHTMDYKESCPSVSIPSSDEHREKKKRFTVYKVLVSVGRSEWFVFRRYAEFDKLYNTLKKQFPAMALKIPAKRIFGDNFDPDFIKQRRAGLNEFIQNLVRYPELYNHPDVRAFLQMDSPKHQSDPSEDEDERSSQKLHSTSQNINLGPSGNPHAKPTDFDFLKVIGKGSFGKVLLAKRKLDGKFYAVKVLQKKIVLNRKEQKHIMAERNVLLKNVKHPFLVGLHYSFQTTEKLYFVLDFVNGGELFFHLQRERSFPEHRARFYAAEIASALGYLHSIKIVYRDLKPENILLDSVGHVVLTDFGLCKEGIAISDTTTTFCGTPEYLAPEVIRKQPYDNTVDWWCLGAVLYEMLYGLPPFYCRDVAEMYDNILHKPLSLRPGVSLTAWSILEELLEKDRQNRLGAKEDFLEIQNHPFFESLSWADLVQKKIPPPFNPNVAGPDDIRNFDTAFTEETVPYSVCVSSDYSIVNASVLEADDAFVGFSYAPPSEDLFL
SMILES,effect on,mode,technique,tested at,quantity,value
COc1ccc2[nH]c3c4[nH]c5ccc(OC)cc5c4c4c(c3c2c1)C(=O)NC4=O,binding,,,1 µM,remaining binding,8.1%
CCCCC(=O)Nc1ccc(-c2ccc3ncn(CCC)c(=O)c3c2)cn1,binding,,competition with immobilised ligand,0.5 µM,remaining binding,97%
C#Cc1cc(-c2cc(Nc3nc(N[C@@H](C)c4ccc(F)cn4)ncc3Cl)n[nH]2)ccc1C=O,enzyme activity,inhibitor,,0.2 µM,inhibition,19.1%
Cc1cc(O)c(-c2ccc([C@@H](C)CN(C)C)cc2)c2c1[nH]c(=O)c1sccc12,enzyme activity,inhibitor,,0.1 µM,inhibition,3.22%
C=CC(=O)N1CCC[C@@H](n2nc(-c3ccc(Oc4ccccc4)cc3)c3c(N)ncnc32)C1,enzyme activity,inhibitor,,1 µM,inhibition,9%
C[C@H]1CC[C@H](n2c3cnccc3c3cnc(Nc4ccc5c(n4)CCN(C(=O)CO)C5)nc32)CC1,cell-free assay,,,1 µM,remaining signal,39%
CC(C)S(=O)(=O)c1ccc2nccc(Nc3ccc4sc(C5CCCC5)nc4c3)c2c1,enzyme activity,inhibitor,,1 µM,activity vs control,110%
CO[C@@H]1[C@H](N(C)C(=O)c2ccccc2)C[C@H]2O[C@]1(C)n1c3ccccc3c3c4c(c5c6ccccc6n2c5c31)C(=O)NC4,enzyme activity,inhibitor,,1 µM,inhibition,43%
